# Compounds with a hit are over-represented: about 2.7% of the library has one in this group of screens.
# AF4-AF9 inh: inhibitors of AF4 peptide binding to AF9, primary screen, biochemical, AlphaScreen, biotin-AF4 peptide, FLAG-AF9, single point. inhibition, % at 10 µM. 350,000 compounds, 0.47% hits. AID 651704, 2012;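 active = every replicate reaching a set inhibition limit, whatever the replicate mean, cut at about 25% in these data; inconclusive = mean inhibition reaches that limit but some replicates miss it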
# Target sequence (P42568 whole entry, looked up): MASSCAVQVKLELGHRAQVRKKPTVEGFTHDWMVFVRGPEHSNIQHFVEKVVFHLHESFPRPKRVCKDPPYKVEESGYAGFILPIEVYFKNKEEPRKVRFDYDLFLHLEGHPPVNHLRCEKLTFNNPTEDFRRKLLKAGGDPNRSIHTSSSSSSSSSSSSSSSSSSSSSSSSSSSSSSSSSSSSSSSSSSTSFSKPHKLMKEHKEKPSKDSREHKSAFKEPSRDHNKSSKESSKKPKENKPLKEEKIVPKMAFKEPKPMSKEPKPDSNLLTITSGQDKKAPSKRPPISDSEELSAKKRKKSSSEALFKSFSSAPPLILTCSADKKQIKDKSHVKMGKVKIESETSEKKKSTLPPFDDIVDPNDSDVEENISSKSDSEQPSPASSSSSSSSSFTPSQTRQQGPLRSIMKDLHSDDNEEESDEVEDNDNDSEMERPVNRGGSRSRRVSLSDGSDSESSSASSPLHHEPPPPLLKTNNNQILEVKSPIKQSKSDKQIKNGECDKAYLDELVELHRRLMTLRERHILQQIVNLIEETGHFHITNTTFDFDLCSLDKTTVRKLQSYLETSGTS
# DENV2 CPE rescue: inhibitors of DENV2 cytopathic effect, primary screen, cell-based, plate reader, single concentration; AID 651640, 2012; DENV2-infected cells, cytopathic effect rescue; CPE inhibition, % at 9.99 µM; 350,000 compounds, 1.7% hits; in the data active = CPE inhibition above about 20%, passing the limit was not always enough; inconclusive = no clear call, values can overlap the other calls; tested in BHK-21 cells
# S100A4 MyoIIA: inhibitors of S100A4-myosin IIA peptide binding, primary screen, biochemical, fluorescence polarization, TAMRA-MyoIIA peptide | inhibition, % at 10.7 µM | AID 652163, 2013 | 360,000 compounds, 0.14% hits | Protein S100-A4 (Homo sapiens), P26447;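 active = mean inhibition of at least 70% across replicates, with every replicate also reaching that level; inconclusive = mean inhibition reaches 70% but some replicates fall short; inactive = mean inhibition below 70%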
# Target sequence (P26447 whole entry, looked up): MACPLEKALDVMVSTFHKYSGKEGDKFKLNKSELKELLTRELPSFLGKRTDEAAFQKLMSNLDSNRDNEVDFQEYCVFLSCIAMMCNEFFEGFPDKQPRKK
#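 Material: S100A4 monomer (human). Medium: Calcium-containing HEPES buffer, pH 7.2. Probe or stimulus: labelled myosin peptide probe, 5 nM. Compound dosing: one concentration per compound. Timing: polarization read 5 min after assay mix addition, stable 5–60 min. Benchmarks: DMSO as neutral control, TFP as positive control.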
# CaV13 ICDI inh: Primary screen for inhibitors of IQ motif and Ca2+-dependent inactivation inhibitor domain binding in CACNA1D, Förster resonance energy transfer in living cells, …; AID 743397; inhibition, % at 12.3 µM; HEK cells, CFP/YFP FRET ICDI-IQ, plate reader, 10 min; percent FRET-ratio fall versus neutral wells; 340,000 compounds, 0.098% hits;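 active = mean replicate inhibition of at least 30% and at least 1% of replicates passing that level; inconclusive = only one of the two criteria is met; inactive = neither criterion is met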
# SIRT5 inh: SIRT5 desuccinylase inhibitors, primary screen, biochemical, fluorescence imaging, single point, set 5; 330,000 compounds, 1.1% hits; inhibition, % at 15 µM; Purified SirT5, succinyl-peptide AMC, trypsin-coupled fluorescence; NAD-dependent protein deacylase sirtuin-5, mitochondrial (Homo sapiens), Q9NXA8; AID 652115, 2013; in the data active = inhibition above about 15%; inconclusive = no clear call, values can overlap the other calls
# A number is an active result; i = inactive; ? = inconclusive; nt = not tested or not shown; ! = not confirmed by another sample.
SMILES,AF4-AF9 inh,DENV2 CPE rescue,S100A4 MyoIIA,CaV13 ICDI inh,SIRT5 inh
CN(C)CC(=O)N1[C@@H](C#N)[C@H](c2ccc(C#CC3CCCC3)cc2)[C@@H]1CO,i,23,i,nt,i
C[C@H](CO)N1C[C@H](C)[C@H](CN(C)Cc2ccc(Oc3ccccc3)cc2)Oc2ccc(NC(=O)Cc3ccccc3)cc2C1=O,i,i,i,nt,43
O=[N+]([O-])c1ccccc1S(=O)(=O)Nc1ccc(S(=O)(=O)N2CCOCC2)cc1,i,31,i,i,i
COc1ccc2c3c(n(C)c2c1)[C@@H](CO)N(C(=O)c1ccc(F)cc1)CC31CCN(C(=O)Nc2ccc(F)cc2)CC1,i,i,i,nt,i
CCN(CC)S(=O)(=O)c1ccc(NC(=S)NC(=O)CC(C)C)cc1,i,i,i,i,33
C[C@@H]1CN([C@@H](C)CO)C(=O)c2cccc(NC(=O)c3nc4ccccc4s3)c2O[C@@H]1CN(C)C(=O)Nc1ccc(F)cc1,i,i,i,nt,i
C[C@@H]1CN([C@@H](C)CO)C(=O)c2cc(NC(=O)c3ccncc3)ccc2O[C@H]1CN(C)S(C)(=O)=O,i,i,i,nt,i
CC(C)NC(=O)N1[C@H](CO)[C@@H]2c3ccccc3N(C(=O)C3CCCCC3)C[C@@H]21,i,i,i,nt,i
COCc1cc(N2CCN(C(=O)OC(C)(C)C)C[C@H]2C)ccc1Br,nt,i,i,i,i
O=C(NCCc1csc(-c2cccnc2)n1)c1ccccc1Br,i,i,i,i,15
CCOc1ccc(NC(=O)Nc2cc(-c3ccccc3)sc2C(=O)OC)cc1,i,i,i,i,16
Cc1noc(C)c1NC(=O)Nc1ccc2c(c1)C(=O)N(C)[C@H]1CC[C@@H](CC(=O)N(C)C)O[C@H]1CO2,i,?,i,nt,i
C[C@H]1CN([C@@H](C)CO)C(=O)c2cc(NC(=O)Nc3ccc(F)cc3)ccc2O[C@H]1CN(C)C(=O)Nc1ccccc1,i,i,i,nt,nt
O=C(NCCN1CCCC1)C1CCC(=O)N(CCCN2CCOCC2)C1 (configuration not stated),i,35.2,i,i,i
Cc1noc(C)c1NC(=O)N[C@H]1CC[C@@H](CC(=O)Nc2ccccc2)O[C@@H]1CO,i,i,i,nt,i
C[C@H](CO)N1C[C@H](C)[C@H](CN(C)Cc2ccc3c(c2)OCO3)Oc2ccc(NC(=O)c3ccncc3)cc2CC1=O,i,i,i,nt,i
COc1ccc(CN(C)C[C@@H]2Oc3c(NC(=O)c4ccc(-c5nccs5)cc4)cccc3C(=O)N([C@H](C)CO)C[C@H]2C)cc1,i,i,i,nt,i
O=C(C[C@H]1C=C[C@@H](NC(=O)c2cccc(F)c2)[C@@H](CO)O1)NCc1ccccc1,i,i,i,nt,i
C[C@@H]1CCCCO[C@H](CN(C)S(C)(=O)=O)[C@@H](C)CN([C@H](C)CO)C(=O)c2cc(NC(=O)C3CCCCC3)ccc2O1,i,?,i,nt,i
CCn1c2ccccc2c2cc(NC(=O)COC(=O)c3cc(OC)c(OC)cc3OC)ccc21,i,40.9,i,i,i
N#Cc1cc(Br)ccc1N=C1CCCN1c1ccccc1,i,24,i,i,nt
CCCCN(CCCC)S(=O)(=O)c1c(C)[nH]c(=O)[nH]c1=O,i,i,i,i,22.0
O=C(CSc1cnc2ccccc2n1)c1ccc(F)cc1,i,33,i,i,i
Cc1ccc(Cn2cc(CN3CC(N(C)C)CS3(=O)=O)nn2)cc1 (configuration not stated),i,23,i,i,i
C[C@H](CO)N1C[C@H](C)[C@@H](CN(C)C(=O)NC2CCCCC2)Oc2ccc(NC(=O)C3CC3)cc2C1=O,i,56!,i,i,i
SMILES,AF4-AF9 inh,DENV2 CPE rescue,S100A4 MyoIIA,CaV13 ICDI inh,SIRT5 inh
CCn1c(-c2ccccc2)csc1=Nc1ccc(O)cc1,49,i,i,i,i
O=C(C[C@H]1CC[C@@H]2[C@H](COC[C@@H](O)CN2C(=O)c2cccnc2)O1)NC1Cc2ccccc2C1,i,i,i,nt,i
CCCN1[C@@H]2Cn3c(cccc3=O)[C@H]1[C@@H](C(=O)Nc1ccccc1)[C@@H]2CO,i,i,i,nt,i
CCNC(=O)C[C@@H]1CC[C@H]2[C@@H](COC[C@H](O)CN2C(=O)CC)O1,i,48,i,nt,i
CC(C)(C)N(Cc1ccccc1)C(=O)COC(=O)c1ccc(Br)o1,i,i,i,i,i
COCCCNCCCCOc1c(Cl)cc(C)cc1Br,nt,nt,i,i,i
COc1cccc(CN(C)CCCn2cnc3c(SC)ncnc32)c1,i,i,i,i,15
O=C(Cc1cccs1)NCc1cccnc1,nt,nt,nt,i,nt
Cc1ncc([N+](=O)[O-])n1CC(=O)Nc1ccc(Cl)cc1,i,i,i,i,i
CCC(=O)NC[C@H]1[C@@H](c2ccccc2)[C@H](CO)N1C(=O)C1CCC1,i,i,i,nt,20
CN(C)CC(=O)N[C@H]1C[C@@H]2O[C@@H](CO)CC[C@@H]2O[C@@H]1CCc1ccc(C2=CCCCC2)cc1,i,i,i,nt,i
CCCCn1c(N)c(N(CCOC)C(=O)COC(=O)c2cc(CCC)c(C)s2)c(=O)[nH]c1=O,41,i,i,i,i
CCOc1ccc(-n2c(SCC(=O)Nc3nccs3)nnc2-c2ccoc2C)cc1,i,i,i,179,i
Cc1ccc(S(=O)(=O)NCC[C@@H]2CC[C@H](NC(=O)Nc3cccc(F)c3)[C@@H](CO)O2)cc1,i,i,73.1,nt,i
O=c1nccc(N/N=C/c2ccccc2)[nH]1,i,i,i,i,24
CC=Cc1ccc2n(c1=O)C[C@@H]1[C@@H](CO)[C@H](C(=O)NCC3CC3)[C@H]2N1Cc1ccccc1 (mixture of isomers),i,i,i,nt,i

# Screening results deposited in PubChem by Broad Institute.
